Measured values as given in ChEMBL document CHEMBL3244193, “Design of species- or isozyme-specific enzyme inhibitors. 3. Species and isozymic differences between mammalian and bacterial adenylate kinases in substituent tolerance in an enzyme-substrate complex” (J Med Chem, 1979).

What was measured:
[1] = substrate: CCCSc1nc2c(N)ncnc2n1[C@@H]1O[C@H](COP(=O)(O)OP(=O)(O)OP(=O)(O)O)[C@@H](O)[C@H]1O; assay: (§1) Activity of Sprague-Dawley rat liver adenylate kinase 3 by Lineweaver-Burk plot analysis
In short: (§2)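 Substrate kinetics in a pyruvate kinase/lactate dehydrogenase-coupled assay: 0.1 M Tris-HCl pH 7.6, 2 mM MgSO4, 0.12 M KCl, 0.3 mM PEP, 0.38 mM NADH, 0.25 mM AMP. A340 change over 5 min at 23 °C. Derivatives screened first at ca. 0.8 mM. Five or more substrate levels; KM and Vmax (relative to ATP) taken from linear Lineweaver-Burk plots.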

[2] = substrate: CCSc1nc2c(N)ncnc2n1[C@@H]1O[C@H](COP(=O)(O)OP(=O)(O)OP(=O)(O)O)[C@@H](O)[C@H]1O; assay: as §1; in short: as §2
[3] = substrate: CSc1nc2c(N)ncnc2n1[C@@H]1O[C@H](COP(=O)(O)OP(=O)(O)OP(=O)(O)O)[C@@H](O)[C@H]1O; assay: as §1; in short: as §2
[4] = substrate: Nc1ncnc2c1nc(SCCO)n2[C@@H]1O[C@H](COP(=O)(O)OP(=O)(O)OP(=O)(O)O)[C@@H](O)[C@H]1O; assay: as §1; in short: as §2
[5] = substrate: Nc1ncnc2c1ncn2[C@@H]1O[C@H](COP(=O)(O)OP(=O)(O)OP(=O)(O)O)[C@@H](O)[C@H]1O; assay: as §1; in short: as §2
[6] = substrate: O=C(CI)NCCCCCNc1ncnc2c1ncn2[C@@H]1O[C@H](COP(=O)(O)OP(=O)(O)OP(=O)(O)O)[C@@H](O)[C@H]1O; assay: as §1; in short: as §2
[7] = substrate: CCCSc1nc2c(N)ncnc2n1[C@@H]1O[C@H](COP(=O)(O)OP(=O)(O)OP(=O)(O)O)[C@@H](O)[C@H]1O; assay: (§3) Activity of Sprague-Dawley rat liver adenylate kinase 3 by Lineweaver-Burk plot analysis relative to ATP; in short: as §2
[8] = substrate: CCSc1nc2c(N)ncnc2n1[C@@H]1O[C@H](COP(=O)(O)OP(=O)(O)OP(=O)(O)O)[C@@H](O)[C@H]1O; assay: as §3; in short: as §2
[9] = substrate: CSc1nc2c(N)ncnc2n1[C@@H]1O[C@H](COP(=O)(O)OP(=O)(O)OP(=O)(O)O)[C@@H](O)[C@H]1O; assay: as §3; in short: as §2
[10] = substrate: Nc1ncnc2c1nc(SCCO)n2[C@@H]1O[C@H](COP(=O)(O)OP(=O)(O)OP(=O)(O)O)[C@@H](O)[C@H]1O; assay: as §3; in short: as §2
[11] = substrate: Nc1ncnc2c1ncn2[C@@H]1O[C@H](COP(=O)(O)OP(=O)(O)OP(=O)(O)O)[C@@H](O)[C@H]1O; assay: as §3; in short: as §2
[12] = substrate: O=C(CI)NCCCCCNc1ncnc2c1ncn2[C@@H]1O[C@H](COP(=O)(O)OP(=O)(O)OP(=O)(O)O)[C@@H](O)[C@H]1O; assay: as §3; in short: as §2
[13] = substrate: CCCSc1nc2c(N)ncnc2n1[C@@H]1O[C@H](COP(=O)(O)OP(=O)(O)OP(=O)(O)O)[C@@H](O)[C@H]1O; assay: (§4) Activity of Sprague-Dawley rat muscle adenylate kinase by Lineweaver-Burk plot analysis relative to ATP; in short: as §2
[14] = substrate: CSc1nc2c(N)ncnc2n1[C@@H]1O[C@H](COP(=O)(O)OP(=O)(O)OP(=O)(O)O)[C@@H](O)[C@H]1O; assay: as §4; in short: as §2
[15] = substrate: Nc1ncnc2c1ncn2[C@@H]1O[C@H](COP(=O)(O)OP(=O)(O)OP(=O)(O)O)[C@@H](O)[C@H]1O; assay: as §4; in short: as §2
[16] = substrate: O=C(CI)NCCCCCNc1ncnc2c1ncn2[C@@H]1O[C@H](COP(=O)(O)OP(=O)(O)OP(=O)(O)O)[C@@H](O)[C@H]1O; assay: as §4; in short: as §2
[17] = substrate: Nc1ncnc2c1ncn2[C@@H]1O[C@H](COP(=O)(O)OP(=O)(O)OP(=O)(O)O)[C@@H](O)[C@H]1O; details: Rattus norvegicus; Sprague-Dawley

Row | Protein | Km [1] [µM] | Km [2] [µM] | Km [3] [µM] | Km [4] [µM] | Km [5] [µM] | Km [6] [µM] | Vmax [7] [%] | Vmax [8] [%] | Vmax [9] [%] | Vmax [10] [%] | Vmax [11] [%] | Vmax [12] [%] | Vmax [13] [%] | Vmax [14] [%] | Vmax [15] [%] | Vmax [16] [%] | Km [17] [µM]
1 | GTP:AMP phosphotransferase AK3, mitochondrial (Rattus norvegicus), P29411 (protein) MGASGRLLRAVIMGAPGSGKGTGSSRITKHFELKHLSSGDLLRQNMLQGTEIAVLAKSFIDQGKLIPDDDMTRLALHELKNLTQCSWLLDGFPRTLPQAEALDRVYQIDTVINLNVPFEVIKLRLTARWIHPASGRVYNIEFNPPKTVGIDDLTGEPLIQREDDKPETVIKRLKAYEAQTEPVLQYYQKKGVLETFSGTETNKIRPHVYSFLQMKVPETIQKASVTP | 40 | 70 | 150 | 120 | 90 | 400 | 10.4 | 11.4 | 8.3 | 12.5 | 100 | 8.9 | – | – | – | – | –
2 | Adenylate kinase isoenzyme 1 (Rattus norvegicus), P39069 (protein) MEDKLKKAKIIFVVGGPGSGKGTQCEKIVQKYGYTHLSTGDLLRAEVSSGSSRGKMLSSIMEKGELVPLETVLDMLRDAMLAKVDSSNGFLIDGYPREVKQGEEFERKIAQPTLLLYVDAGPETMTQRLLKRGETSGRVDDNEETIKKRLETYYKATEPVISFYDKRGIVRKVNAEGSVDTVFSQVCTYLDSLK | – | – | – | – | – | – | – | – | – | – | – | – | 0 | 0 | 100 | 0 | 650
